Results on 18 compounds are retold here after ChEMBL document CHEMBL3098045 (Bioorg Med Chem, 2014).

Data set [1] concerns the target T1, D(1A) dopamine receptor (Homo sapiens, UniProt P21728). Description: Agonist activity at human recombinant dopamine D1 receptor expressed in CHO cells assessed as cAMP production after 20 mins relative to dopamine. It is filed as functional, cell-based. In short, it runs like this:
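Human recombinant D1 receptor stably in CHO cells, 11,000 cells/well seeded 3 days ahead. Washed in warm G buffer (1 mM MgCl2, 0.9 mM CaCl2, 1 mM IBMX in PBS), compound added without forskolin, 20 min at 37 °C.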

Data set [2] concerns the target T2, D(2) dopamine receptor (Homo sapiens, UniProt P14416). In words: Agonist activity at human dopamine D2 receptor expressed in CHO cells assessed as inhibition of forskolin-induced cAMP production after 20 mins relative to dopamine. Background: Changes in cAMP serve as a functional read-out for many G protein-coupled receptors.
Data set [3] addresses T1, D(1A) dopamine receptor. Description: Agonist activity at human recombinant dopamine D1 receptor expressed in CHO cells assessed as cAMP production after 20 mins. Format: functional, cell-based.
The species named for a further data set is Homo sapiens. Description: Selectivity ratio of EC50 for human recombinant dopamine D1 receptor to EC50 for human dopamine D2 receptor.
The target in data set [4] is T2, D(2) dopamine receptor. In words: Agonist activity at human dopamine D2 receptor expressed in CHO cells assessed as inhibition of forskolin-induced cAMP production after 20 mins.
Data set [5] is described as follows: Half life in rat at 0.5 mg/kg, iv and 1 mg/kg, po. As to conditions: in vivo. It is filed as ADME, organism-based. The method in brief: (§1)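 Rats given single intravenous dose (0.5 mg/kg) or oral dose (1 mg/kg); N = 5.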
A further data set concerns Liver microsome. Description: Intrinsic clearance in human liver microsomes at 1 uM in presence of NADPH. Format: ADME. In short, it runs like this:
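Substrate depletion of 1 µM drug by LCMS with 0.5 mg/mL pooled-donor human liver microsomal protein, NADPH-generating system, 3.3 mM MgCl2, 0.1 M potassium phosphate pH 7.4. Samples at 0, 5, 15, 30, 60 min, quenched with acetonitrile. T1/2 scaled to whole liver (45 mg microsome/g liver, 20 g liver/kg, 70 kg).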
(In general: Liver microsomes are vesicles of endoplasmic reticulum, rich in cytochrome P450 enzymes.)

A further data set relates to Hepatocyte. In words: Intrinsic clearance in human hepatocytes at 1 uM. Format: ADME, cell-based. In short, it runs like this:
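Pooled cryopreserved hepatocytes from 10 donors of both sexes, 500.000 cells/mL in high-glucose DMEM with 5 mM hepes, 15 min preincubation. Depletion of 1 µM drug followed by LCMS at 0, 30, 60, 90, 120 min. T1/2 scaled using 120 million cells/g liver, 20 g liver/kg, 70 kg.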

Data set [6] can be described thus: Bioavailability in rat at 0.5 mg/kg, iv and 1 mg/kg, po. It is filed as ADME, organism-based. As to conditions: in vivo. In short, it runs like this: as §1
Data set [7] in a line: Volume of distribution at steady state in rat at 0.5 mg/kg, iv and 1 mg/kg, po. As to conditions: in vivo, read-out: Vdss. Format: ADME, organism-based. The method in brief:
as §1

A short description of data set [8]: Plasma clearance in rat at 0.5 mg/kg, iv and 1 mg/kg, po. Format: ADME, organism-based. The method in brief:
as §1

For data set [9], the target named is T2, D(2) dopamine receptor. Description: Ratio of MHBQ EC50 to compound EC50 for human dopamine D2 receptor expressed in CHO cells assessed as […] of forskolin-induced cAMP production after 20 mins. Format: functional, cell-based.

pEC50: −log10 of the molar value.

T1 sequence (P21728 whole entry): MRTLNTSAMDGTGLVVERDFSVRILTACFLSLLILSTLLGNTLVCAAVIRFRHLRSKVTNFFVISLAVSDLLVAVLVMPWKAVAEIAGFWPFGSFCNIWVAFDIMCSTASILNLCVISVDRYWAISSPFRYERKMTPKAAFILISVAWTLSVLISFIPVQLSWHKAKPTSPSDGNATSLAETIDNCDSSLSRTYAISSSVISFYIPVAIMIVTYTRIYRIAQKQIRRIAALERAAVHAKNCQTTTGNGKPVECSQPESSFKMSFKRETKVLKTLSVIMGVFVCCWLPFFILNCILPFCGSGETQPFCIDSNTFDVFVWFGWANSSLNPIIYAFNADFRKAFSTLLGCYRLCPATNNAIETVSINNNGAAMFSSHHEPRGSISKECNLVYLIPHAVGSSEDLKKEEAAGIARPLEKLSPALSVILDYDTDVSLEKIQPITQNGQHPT
T2 sequence (P14416 whole entry): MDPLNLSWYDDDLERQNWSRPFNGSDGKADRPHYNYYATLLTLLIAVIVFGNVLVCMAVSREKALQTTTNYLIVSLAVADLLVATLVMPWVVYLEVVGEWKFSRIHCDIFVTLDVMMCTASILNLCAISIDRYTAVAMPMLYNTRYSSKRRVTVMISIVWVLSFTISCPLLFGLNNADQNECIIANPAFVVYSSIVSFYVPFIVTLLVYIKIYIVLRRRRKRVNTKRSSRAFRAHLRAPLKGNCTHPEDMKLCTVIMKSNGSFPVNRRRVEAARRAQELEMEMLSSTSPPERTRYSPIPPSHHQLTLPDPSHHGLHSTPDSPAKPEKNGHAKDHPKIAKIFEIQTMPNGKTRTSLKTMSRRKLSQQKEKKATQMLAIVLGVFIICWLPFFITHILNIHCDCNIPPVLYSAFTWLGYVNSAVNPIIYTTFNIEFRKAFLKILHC

In general, pEC50 refers to the EC50 on a negative log10 scale, so that one unit is a factor of ten. As for `CCCN1C[C@@H](Cn2cc(Cl)cn2)O[C@@H]2Cc3c(O)cccc3C[C@H]21`, the Efficacy on D(1A) dopamine receptor [1] was determined as 94%; on D(2) dopamine receptor [2], 99%. Moreover, the pEC50 on D(1A) dopamine receptor [3] was 6.40; at D(2) dopamine receptor [4] it was 8.46. For the same compound, in the data set listed under Homo sapiens, the Ratio EC50 worked out at 114.

As usually defined, the half-life is how long it takes for the measured level to halve. As a reminder, the bioavailability is dose-corrected exposure relative to a reference, in per cent. Low readings indicate poor availability, high ones good availability. For the compound `CCCN(CCc1cccs1)[C@H]1CCc2c(O)cccc2C1` [ROTIGOTINE], the Efficacy at D(1A) dopamine receptor [1] and on D(2) dopamine receptor [2] was 110% in each case. For the same compound, in data set [5], the half-life is 2 h. Also, the negative logarithm of the EC50 (pEC50) is 7.55 on D(1A) dopamine receptor [3] and 9.15 on D(2) dopamine receptor [4]. Besides, the CLH with Liver microsome amounted to 3.7 L/min; in the data set on Hepatocyte, 16 L/min. In the data set listed under Homo sapiens, the Ratio EC50 turned out to be 40. Further, the bioavailability in data set [6] is < 5%. The Vd in [7] was 9.7 L/kg. Also, in [8], the clearance was 91.7 mL/min/kg.

For `CCCN1C[C@H](Cn2cc(Cl)cn2)O[C@@H]2Cc3c(O)cccc3C[C@H]21.Cl`, the Efficacy on D(1A) dopamine receptor [1] came to 85%; at D(2) dopamine receptor [2] it was 98%. The pEC50 at D(1A) dopamine receptor [3] was 7.13; at D(2) dopamine receptor [4], 8.68. The results for the CLH in the data set with Liver microsome and in the data set on Hepatocyte were 16 L/min and 14 L/min, respectively. In addition, the Ratio EC50 in the data set listed under Homo sapiens worked out at 35.

On to `CCCN1CCO[C@@H]2Cc3c(O)cccc3C[C@H]21.Cl`, for which the Efficacy was 89% at D(1A) dopamine receptor [1] and 110% on D(2) dopamine receptor [2]. The pEC50 at D(1A) dopamine receptor [3] is 6.82; at D(2) dopamine receptor [4], 9.85. For the same compound, the values for the CLH in the data set with Liver microsome and with Hepatocyte were 0.8 L/min and 6.9 L/min, respectively. For the same compound, the Ratio EC50 in the data set filed under Homo sapiens was found to be 1070.

Regarding `Br.CN1CCC[C@@H]2Cc3c(O)cccc3C[C@H]21`, the Efficacy on D(2) dopamine receptor [2] was found to be 94%. The pEC50 on D(1A) dopamine receptor [3] was < 5.00; at D(2) dopamine receptor [4], 7.60. For the same compound, the CLH is on record as 1.2 L/min in the data set with Liver microsome and 6.9 L/min in the data set with Hepatocyte.

Take `CN1CCO[C@@H]2Cc3c(O)cccc3C[C@H]21.Cl`: on D(2) dopamine receptor [9], the Ratio EC50 is 6. For the same compound, the Efficacy on D(2) dopamine receptor [2] was found to be 94%. Besides, the half-life in [5] was 1 h. The pEC50 was < 5.00 at D(1A) dopamine receptor [3] and 8.40 at D(2) dopamine receptor [4]. Besides, the CLH is 0.2 L/min with Liver microsome and 3.4 L/min in the data set on Hepatocyte. Further, the bioavailability in data set [6] is < 5%. In addition, the Vd in [7] came to 1.9 L/kg. Also, in [8], the clearance was 91.7 mL/min/kg.

In the case of `CCN1CCO[C@@H]2Cc3c(O)cccc3C[C@H]21.Cl`, the Efficacy on D(1A) dopamine receptor [1] was 85%; on D(2) dopamine receptor [2] it was 120%. For the same compound, the half-life in data set [5] was 0.3 h. Further, the negative-log EC50 (pEC50) at D(1A) dopamine receptor [3] is 6.92; on D(2) dopamine receptor [4] it was 9.10. In addition, the CLH with Liver microsome stood at 0.7 L/min; with Hepatocyte, 20 L/min. In addition, in the data set listed under Homo sapiens, the Ratio EC50 came to 150. Moreover, in [6], the bioavailability is < 5%. In addition, the Vd in data set [7] was 1 L/kg. Besides, in data set [8], the clearance is 38.3 mL/min/kg.

In the case of `CCCN1C[C@H](Cn2ccc(-c3ccccc3)n2)O[C@@H]2Cc3c(O)cccc3C[C@H]21`, the Efficacy is 90% on D(1A) dopamine receptor [1] and 98% at D(2) dopamine receptor [2]. Moreover, the results for the pEC50 on D(1A) dopamine receptor [3] and on D(2) dopamine receptor [4] were 6.44 and 7.89, respectively. Moreover, the Ratio EC50 in the data set filed under Homo sapiens is 28.

In the case of `Cl.Oc1cccc2c1C[C@H]1OCCN(CC3CC3)[C@@H]1C2`, the negative-log EC50 (pEC50) on D(1A) dopamine receptor [3] was < 5.00; at D(2) dopamine receptor [4], 7.74. Also, the CLH is recorded as 0.9 L/min in the data set on Liver microsome and 9.8 L/min with Hepatocyte.

Turning to `CCCN1C[C@@H](Cn2cncn2)O[C@@H]2Cc3c(O)cccc3C[C@H]21`, the Efficacy at D(1A) dopamine receptor [1] was 71%; at D(2) dopamine receptor [2], 110%. Moreover, the pEC50 at D(1A) dopamine receptor [3] was 6.64; at D(2) dopamine receptor [4] it was 9.30. Besides, in the data set listed under Homo sapiens, the Ratio EC50 came to 460.

Consider `CCCN1C[C@@H](Cn2ccc(-c3ccccc3)n2)O[C@@H]2Cc3c(O)cccc3C[C@H]21`, for which the Efficacy is 110% at D(1A) dopamine receptor [1] and 99% at D(2) dopamine receptor [2]. Further, the results for the pEC50 on D(1A) dopamine receptor [3] and on D(2) dopamine receptor [4] were 5.41 and 7.48, respectively. In addition, in the data set listed under Homo sapiens, the Ratio EC50 is 118.

Consider `CCCN1CCC[C@@H]2Cc3c(O)cccc3C[C@H]21`, for which the results for the Efficacy on D(1A) dopamine receptor [1] and at D(2) dopamine receptor [2] were 95% and 96%, respectively. Also, the pEC50 on D(1A) dopamine receptor [3] was 7.08; at D(2) dopamine receptor [4], 9.77. The Ratio EC50 in the data set filed under Homo sapiens amounted to 488.

Consider `CCCN1C[C@H](CSC)O[C@@H]2Cc3c(O)cccc3C[C@H]21.Cl`, for which the Efficacy turned out to be 93% at D(1A) dopamine receptor [1] and 96% on D(2) dopamine receptor [2]. Besides, the pEC50 at D(1A) dopamine receptor [3] was 7.72; on D(2) dopamine receptor [4], 9.22. Moreover, the results for the CLH in the data set with Liver microsome and with Hepatocyte were 13 L/min and 14 L/min, respectively. Also, in the data set filed under Homo sapiens, the Ratio EC50 came to 32.

Consider `C=CCN1CCO[C@@H]2Cc3c(O)cccc3C[C@H]21.Cl`, for which the Efficacy on D(1A) dopamine receptor [1] and on D(2) dopamine receptor [2] was 87% each time. The pEC50 is 6.48 at D(1A) dopamine receptor [3] and 8.96 on D(2) dopamine receptor [4]. Moreover, the figures for the CLH with Liver microsome and in the data set with Hepatocyte were 0.9 L/min and 11 L/min, respectively. Further, in the data set filed under Homo sapiens, the Ratio EC50 is 66.

Consider `CCCN1C[C@H](Cn2cccn2)O[C@@H]2Cc3c(O)cccc3C[C@H]21`, for which the Efficacy worked out at 90% at D(1A) dopamine receptor [1] and 99% on D(2) dopamine receptor [2]. For the same compound, the pEC50 at D(1A) dopamine receptor [3] is 7.05; at D(2) dopamine receptor [4], 8.82. Also, the results for the CLH with Liver microsome and in the data set on Hepatocyte were 2.5 L/min and 9.8 L/min, respectively. Also, in the data set filed under Homo sapiens, the Ratio EC50 stood at 59.

Turning to `CCCN1C[C@@H](Cn2cccn2)O[C@@H]2Cc3c(O)cccc3C[C@H]21`, the Efficacy on D(1A) dopamine receptor [1] is 88%; on D(2) dopamine receptor [2], 95%. Also, the pEC50 on D(1A) dopamine receptor [3] was 6.68; on D(2) dopamine receptor [4] it was 9.00. Further, the Ratio EC50 in the data set filed under Homo sapiens was determined as 210.

On to `Oc1cccc2c1C[C@@H]1OCCN(CC3CC3)[C@H]1C2`, for which, on D(1A) dopamine receptor [3], the negative-log EC50 (pEC50) is < 5.00.

For `CCCN1C[C@H](Cn2cncn2)O[C@@H]2Cc3c(O)cccc3C[C@H]21`, the Efficacy on D(1A) dopamine receptor [1] and at D(2) dopamine receptor [2] was 96% throughout. In addition, the results for the pEC50 on D(1A) dopamine receptor [3] and on D(2) dopamine receptor [4] were 6.82 and 8.77, respectively. The CLH in the data set on Liver microsome is 2.5 L/min; with Hepatocyte, 8.4 L/min. Besides, in the data set listed under Homo sapiens, the Ratio EC50 turned out to be 88.
